# Experimental data taken from article PMC2788794 (Chemistry & biology, 2009).
# B1: Fbg: Human fibrinogen, plasma protein, adsorbed to hydrophobic monolayer as positive control (protein)
# chain 1: ADSGEGDFLAEGGGVRGPRVVERHQSACKDSDWPFCSDEDWNYKCPSGCRMKGLIDEVNQDFTNRINKLKNSLFEYQKNNKDSHSLTTNIMEILRGDFSSANNRDNTYNRVSEDLRSRIEVLKRKVIEKVQHIQLLQKNVRAQLVDMKRLEVDIDIKIRSCRGSCSRALAREVDLKDYEDQQKQLEQVIAKDLLPSRDRQHLPLIKMKPVPDLVPGNFKSQLQKVPPEWKALTDMPQMRMELERPGGNEITRGGSTSYGTGSETESPRNPSSAGSWNSGSSGPGSTGNRNPGSSGTGGTATWKPGSSGPGSTGSWNSGSSGTGSTGNQNPGSPRPGSTGTWNPGSSERGSAGHWTSESSVSGSTGQWHSESGSFRPDSPGSGNARPNNPDWGTFEEVSGNVSPGTRREYHTEKLVTSKGDKELRTGKEKVTSGSTTTTRRSCSKTVTKTVIGPDGHKEVTKEVVTSEDGSDCPEAMDLGTLSGIGTLDGFRHRHPDEAAFFDTASTGKTFPGFFSPMLGEFVSETESRGSESGIFTNTKESSSHHPGIAEFPSRGKSSSYSKQFTSSTSYNRGDSTFESKSYKMADEAGSEADHEGTHSTKRGHAKSRPVRGIHTSPLGKPSLSP
# chain 2: QGVNDNEEGFFSARGHRPLDKKREEAPSLRPAPPPISGGGYRARPAKAAATQKKVERKAPDAGGCLHADPDLGVLCPTGCQLQEALLQQERPIRNSVDELNNNVEAVSQTSSSSFQYMYLLKDLWQKRQKQVKDNENVVNEYSSELEKHQLYIDETVNSNIPTNLRVLRSILENLRSKIQKLESDVSAQMEYCRTPCTVSCNIPVVSGKECEEIIRKGGETSEMYLIQPDSSVKPYRVYCDMNTENGGWTVIQNRQDGSVDFGRKWDPYKQGFGNVATNTDGKNYCGLPGEYWLGNDKISQLTRMGPTELLIEMEDWKGDKVKAHYGGFTVQNEANKYQISVNKYRGTAGNALMDGASQLMGENRTMTIHNGMFFSTYDRDNDGWLTSDPRKQCSKEDGGGWWYNRCHAANPNGRYYWGGQYTWDMAKHGTDDGVVWMNWKGSWYSMRKMSMKIRPFFPQQ
# chain 3: YVATRDNCCILDERFGSYCPTTCGIADFLSTYQTKVDKDLQSLEDILHQVENKTSEVKQLIKAIQLTYNPDESSKPNMIDAATLKSRKMLEEIMKYEASILTHDSSIRYLQEIYNSNNQKIVNLKEKVAQLEAQCQEPCKDTVQIHDITGKDCQDIANKGAKQSGLYFIKPLKANQQFLVYCEIDGSGNGWTVFQKRLDGSVDFKKNWIQYKEGFGHLSPTGTTEFWLGNEKIHLISTQSAIPYALRVELEDWNGRTSTADYAMFKVGPEADKYRLTYAYFAGGDAGDAFDGFDFGDDPSDKFFTSHNGMQFSTWDNDNDKFEGNCAEQDGSGWWMNKCHAGHLNGVYYQGGTYSKASTPNGYDNGIIWATWKTRWYSMKKTTMKIIPFNRLTIGEGQQHHLGGAKQAGDV
# Legend:
# [1] = test system: platelets; conditions: cited from earlier work; for inhibition of Fbg binding to platelets: ref Bennett et al., 1988
# [2] = test system: αIIbβ3 CHO K1 cells; test: Cell adhesion inhibition assay with soluble peptides; assay type: cell-based; conditions: soluble peptide 1 pM to 100 µM; 0.5% GRGDSC monolayer; 300 µM cRGDFG
# [3] = test system: platelets; conditions: ref Bennett et al., 1988; cited from earlier work
# [4] = test system: αIIbβ3 CHO K1 cells; test: Adhesion of transfected cells to GRGDSC monolayer in presence of inhibitors; assay type: cell-based; conditions: 0.5% GRGDSC SAM
# [5] = test system: αIIbβ3; conditions: platelets; ref Bennett et al., 1988; cited from earlier work
# [6] = test system: CHO K1 cells; test: Block of cell attachment to GRGDSC monolayer by cRGDFG; assay type: cell-based; conditions: cRGDFG 300 µM; 0.5% GRGDSC SAM
# Outline: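 Untransfected CHO K1 cells (F12K, 10% FBS, 37 °C, 5% CO2) were seeded on 0.5% GRGDSC SAMs, with or without cRGDFG 300 µM. The GRGDSC surface was made by coupling cysteine-terminated peptide (1 mM, 37 °C, 1 h) to a maleimide-presenting monolayer with tri(ethylene glycol) background. Adherent cells were scored by optical microscopy.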
# [7] = test system: αvβ3; conditions: ref Haubner et al., 1996; cited from earlier work
# [8] = test system: αIIbβ3 CHO K1 cells; test: Cell adhesion assay on self-assembled monolayers presenting immobilized peptides; assay type: cell-based; conditions: Fbg adsorbed on dodecanethiol (hydrophobic) monolayer; 300 µM cRGDFG
molecule,measurement,setting,value
AGDV,inhibition of Fbg binding to activated platelets,"[1]; soluble peptide competing with radiolabeled Fbg, ref Plow et al., 1985",failure of an AGDV peptide to inhibit Fbg binding
same,block of cell attachment by soluble peptide to a monolayer presenting GRGDS,[2],blocked cell attachment
HHLGGAKQAGDV,block of cell attachment by soluble peptide to a monolayer presenting GRGDS,[2],blocked cell attachment
LGGAKQAGDV,inhibition of Fbg binding to platelets,[1],inhibited Fbg binding to platelets with an affinity comparable to that of RGDS
same,inhibition of binding of A2A9 to platelets,[3],could inhibit the binding of A2A9
PAC-1,effect on adhesion of αIIbβ3 CHO K1 cells to a monolayer presenting GRGDSC,[4]; PAC-1 antibody together with cRGDFG 300 µM,prevented cell adhesion
RGDS,inhibition of Fbg binding to platelets,[1],blocked the binding of both PAC-1 and Fbg to platelets with equal potency
same,inhibition of PAC-1 binding,[5],blocked the binding of both PAC-1 and Fbg to platelets with equal potency
cRGDFG (head to tail),block of attachment of CHO K1 cells to a monolayer presenting GRGDSC,[6],efficiently block the attachment
same,affinity for αvβ3 relative to that for αIIbβ3,[7],"approximately 1,400 fold"
same,effect on adhesion of αIIbβ3 CHO K1 cells to a monolayer presenting GRGDSC,[4]; cRGDFG 300 µM,did not interfere with adhesion
B1,adhesion and spreading of αIIbβ3 CHO cells on adsorbed Fbg (positive control),[8],adhered and spread
